TRPC6 activator = mouse TRPC6 channel activators, primary screen, cell-based, HEK293, membrane potential dye. HEK293-TRPC6 membrane potential dye fluorescence; hits give high values. B-score at 10 µM. 310,000 compounds, 0.13% hits. AID 2550, 2010;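 active means B-score of the integrated fluorescence ratio above library mean plus 3 SD, and starting fluorescence ratio within library mean plus 5 SD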;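 further: higher score means more depolarization so channel activation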
Target sequence (Q61143 whole entry, looked up): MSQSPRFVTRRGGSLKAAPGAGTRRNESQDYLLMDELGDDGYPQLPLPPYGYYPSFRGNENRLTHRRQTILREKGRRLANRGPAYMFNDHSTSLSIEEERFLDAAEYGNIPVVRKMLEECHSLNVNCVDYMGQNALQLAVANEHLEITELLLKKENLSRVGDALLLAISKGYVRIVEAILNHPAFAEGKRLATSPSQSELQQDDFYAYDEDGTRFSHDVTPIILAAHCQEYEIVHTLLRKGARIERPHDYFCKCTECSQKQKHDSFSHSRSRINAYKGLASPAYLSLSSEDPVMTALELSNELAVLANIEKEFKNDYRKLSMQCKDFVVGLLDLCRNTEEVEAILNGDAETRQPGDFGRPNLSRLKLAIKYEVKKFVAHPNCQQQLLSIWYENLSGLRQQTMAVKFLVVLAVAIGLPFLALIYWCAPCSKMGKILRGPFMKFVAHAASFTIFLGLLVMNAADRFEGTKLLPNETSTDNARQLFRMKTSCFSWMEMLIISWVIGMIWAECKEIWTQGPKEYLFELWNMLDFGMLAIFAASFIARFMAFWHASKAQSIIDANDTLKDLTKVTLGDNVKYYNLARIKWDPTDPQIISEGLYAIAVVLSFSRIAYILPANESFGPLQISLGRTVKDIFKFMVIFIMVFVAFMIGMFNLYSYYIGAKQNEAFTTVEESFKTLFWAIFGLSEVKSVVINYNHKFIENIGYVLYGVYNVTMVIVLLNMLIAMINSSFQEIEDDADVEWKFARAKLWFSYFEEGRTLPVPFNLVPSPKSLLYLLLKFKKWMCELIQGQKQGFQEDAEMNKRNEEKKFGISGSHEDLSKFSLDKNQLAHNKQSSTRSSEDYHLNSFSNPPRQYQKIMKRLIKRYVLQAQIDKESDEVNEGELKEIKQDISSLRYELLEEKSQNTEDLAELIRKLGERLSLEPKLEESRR
TRPC4 PAM = positive allosteric modulators of TRPC4, primary screen, cell-based, mouse TRPC4beta, HEK293 mu-opioid, Fluo-4 calcium | AID 2227, 2009 | Short transient receptor potential channel 4 (Mus musculus), Q9QUQ5 | DAMGO EC20, Fluo-4 Ca2+ flux; hits give high values | B-score at 10 µM | 310,000 compounds, 0.42% hits;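 active means B-score of calcium response area above 5 SD of library B-scores, with initial fluorescence ratio within 5 SD of library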;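 further: B-score of integrated fluorescence ratio over time as area under calcium response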
TRPC6 inhibitor = mouse TRPC6 channel inhibitors, primary screen, cell-based, HEK293, membrane potential dye. Short transient receptor potential channel 6 (Mus musculus), Q61143. ACh-evoked depolarization; hits give low values. B-score at 10 µM. 310,000 compounds, 1.1% hits;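 active means B-score under library mean minus 3 SD, initial fluorescence not abnormally high, positive integrated signal ratio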;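 further: B-score derived from integrated fluorescence ratio over the kinetic read; more negative B-score means stronger inhibition of depolarization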
TRPC4 inh = inhibitors of mouse TRPC4 channel, primary screen, Fluo4 calcium, HEK293 TRPC4beta/mu-opioid cells; Short transient receptor potential channel 4 (Mus musculus), Q9QUQ5; DAMGO-evoked Fluo4 calcium flux; hits give low values; B-score at 10 µM; 300,000 compounds, 0.39% hits;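 active means B-score over 3 SD under the library average, no early fluorescence shift, positive overall ratio signal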
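Assay system: Stable TRPC4beta/mu-opioid receptor HEK293 cells | Reagent: DAMGO in two steps, submaximal then maximal | Compound dosing: Single concentration per test compound | Signal: Fluo4 Ca2+ flux fluorescence | Evaluation: Per-well B score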
Kir21 block = inhibitors of mouse Kir2.1 inward-rectifier potassium channel | Inward rectifier potassium channel 2 (Mus musculus), P35561 | HEK293-Kir2.1, FluxOR thallium flux fluorescence; hits give low values | B-score at 10 µM | 310,000 compounds, 0.85% hits | AID 1672, 2009;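 active means fluorescence ratio B-score at or below minus 3 SD of library scores, with starting-brightness B-score within 2 SD, cut at about -4.2 in these data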;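 further: channel flux triggered by added potassium and thallium sulfate stimulus; B-score of peak minus minimum fluorescence over baseline after thallium stimulus; more negative B-score means stronger Kir2.1 block with less thallium influx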
TRPC4 agonist = activators of mouse TRPC4 channel, primary screen, Fluo4 calcium, HEK293 TRPC4beta/mu-opioid cells; Short transient receptor potential channel 4 (Mus musculus), Q9QUQ5; Fluo4 calcium fluorescence; hits give high values; B-score at 10 µM; 310,000 compounds, 0.49% hits; AID 2237, 2010;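 active means B-score above 5 SD of library B-scores, and initial fluorescence ratio not above library mean plus 5 SD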;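 further: positive B-score marks a calcium rise read as TRPC4 activation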
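Assay system: HEK293 stable line with TRPC4beta plus mu-opioid receptor; schedule: 45 min room-temperature Fluo4 loading, 110 s read; technique: kinetic Fluo4 calcium fluorescence; evaluation: integrated baseline-normalised fluorescence ratio, converted to per-well B score; controls: buffer (low) and maximal DAMGO (high)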
Starred values were filed as active, the others as inactive. This is a sample that favours compounds with a hit; in the whole collection about 2.9% have one here.

Screening O=S1(=O)CCN(Cc2ccc(Cl)c(C(F)(F)F)c2)CC1 returned TRPC6 activator inactive, TRPC4 PAM inactive, TRPC6 inhibitor inactive, TRPC4 inh inactive, Kir21 block 0.15 and TRPC4 agonist inactive.
`O=C(CSc1nnc(CNC(=O)c2ccco2)o1)Nc1ccc(F)cc1` gave TRPC6 activator inactive, TRPC4 PAM inactive, TRPC6 inhibitor inactive, TRPC4 inh inactive, Kir21 block -0.47 and TRPC4 agonist inactive.
`COc1ccc(CCNC(=O)CSc2ccsc2[N+](=O)[O-])cc1OC` gave TRPC6 activator inactive, TRPC4 PAM inactive, TRPC6 inhibitor inactive, TRPC4 inh inactive, Kir21 block -4.49* and TRPC4 agonist inactive.
`O=C(NC(=S)Nc1ccccc1O)c1ccccc1Cl` gave TRPC6 activator inactive, TRPC4 PAM inactive, TRPC6 inhibitor inactive, TRPC4 inh inactive, Kir21 block 0.41 and TRPC4 agonist inactive.
`COCCn1nnnc1C(c1cccc(OC)c1OC)N1CCN(C2CCCCC2)CC1` (configuration not stated) gave TRPC6 activator inactive, TRPC4 PAM inactive, TRPC6 inhibitor inactive, TRPC4 inh -6*, Kir21 block -0.11 and TRPC4 agonist inactive.
`COC(=O)c1cc(C(=O)c2ccc(C(C)(C)C)cc2)c[nH]1` gave TRPC6 activator inactive, TRPC4 PAM 10*, TRPC6 inhibitor inactive, TRPC4 inh inactive, Kir21 block -0.15 and TRPC4 agonist inactive.
For NC(N)=N/N=C/c1ccc(OCc2ccc(Cl)cc2)cc1 the results were TRPC6 activator inactive, TRPC4 PAM inactive, TRPC6 inhibitor inactive, TRPC4 inh inactive, Kir21 block -9.85* and TRPC4 agonist inactive.
Screening CC(C)c1nc2n[nH]c(N)c2c2c1CCCC2 returned TRPC6 activator inactive, TRPC4 PAM inactive, TRPC6 inhibitor inactive, TRPC4 inh inactive, Kir21 block -6.8* and TRPC4 agonist inactive.
Screening Nc1nc(Cl)nc2c1ncn2[C@@H]1O[C@H](CO)[C@@H](O)[C@H]1O returned TRPC6 activator inactive, TRPC4 PAM inactive, TRPC6 inhibitor inactive, TRPC4 inh inactive, Kir21 block -0.77 and TRPC4 agonist 50*.
`Cc1csc(/C(=N/OC(=O)c2ccco2)C(N)=O)n1` gave TRPC6 activator inactive, TRPC4 PAM 10*, TRPC6 inhibitor inactive, TRPC4 inh inactive, Kir21 block -0.67 and TRPC4 agonist inactive.
Screening COc1cc(CN2CCC(n3nccc3NC(=O)c3ccc4c(c3)OCO4)CC2)ccc1O returned TRPC6 activator inactive, TRPC4 PAM inactive, TRPC6 inhibitor inactive, TRPC4 inh inactive, Kir21 block -0.75 and TRPC4 agonist inactive.
Screening COc1ccc(C(c2nnnn2C2CCCC2)N2CCN(c3ccccc3)CC2)cc1 (configuration not stated) returned TRPC6 activator inactive, TRPC4 PAM inactive, TRPC6 inhibitor inactive, TRPC4 inh -6*, Kir21 block -0.63 and TRPC4 agonist inactive.
CCn1c(C2CC(=O)N(Cc3ccccc3)C2)nc2ccccc21 (configuration not stated) was read as TRPC6 activator inactive, TRPC4 PAM 16*, TRPC6 inhibitor inactive, TRPC4 inh inactive, Kir21 block 0.22 and TRPC4 agonist inactive.
`c1ccc(-c2nc(NCC3CCCO3)c3ccccc3n2)nc1` (configuration not stated) gave TRPC6 activator inactive, TRPC4 PAM inactive, TRPC6 inhibitor inactive, TRPC4 inh inactive, Kir21 block 1.05 and TRPC4 agonist inactive.
`CCOc1ccc(S(=O)(=O)NC(C)(C)C)cc1-c1nc2c(C(C)(C)C)nn(C)c2c(=O)[nH]1` gave TRPC6 activator inactive, TRPC4 PAM 11*, TRPC6 inhibitor inactive, TRPC4 inh inactive, Kir21 block -0.95 and TRPC4 agonist inactive.
For Cc1cccc(NC(=O)C2CCCN(S(=O)(=O)c3cccc4cccnc34)C2)c1 (configuration not stated) the results were TRPC6 activator inactive, TRPC4 PAM inactive, TRPC6 inhibitor inactive, TRPC4 inh inactive, Kir21 block 1.41 and TRPC4 agonist inactive.
For CCOC(=O)N1CCN(Cc2nc3cc([N+](=O)[O-])ccc3n2C)CC1 the results were TRPC6 activator inactive, TRPC4 PAM inactive, TRPC6 inhibitor inactive, TRPC4 inh inactive, Kir21 block -1.37 and TRPC4 agonist inactive.
Screening O=C(NCc1ccccn1)C(=O)NCC1OCCN1S(=O)(=O)c1ccc([N+](=O)[O-])cc1 (configuration not stated) returned TRPC6 activator inactive, TRPC4 PAM inactive, TRPC6 inhibitor inactive, TRPC4 inh inactive, Kir21 block 0.39 and TRPC4 agonist inactive.
OCC1CCCN(c2nc(CN3CCCCC3)nc3scc(-c4ccccc4)c23)C1 (configuration not stated) was read as TRPC6 activator inactive, TRPC4 PAM inactive, TRPC6 inhibitor inactive, TRPC4 inh inactive, Kir21 block -3.84 and TRPC4 agonist inactive.
For Cc1cccc(/C=N/NC(=O)c2cccc(Cl)c2)n1 the results were TRPC6 activator inactive, TRPC4 PAM 21*, TRPC6 inhibitor inactive, TRPC4 inh inactive, Kir21 block 0.42 and TRPC4 agonist inactive.
Screening Cc1[nH]c2ccccc2c1C(c1ccccn1)N1CCCC1 (configuration not stated) returned TRPC6 activator inactive, TRPC4 PAM inactive, TRPC6 inhibitor inactive, TRPC4 inh inactive, Kir21 block -0.94 and TRPC4 agonist inactive.
`COc1ccc(C(CCNCc2ccc(N(C)C)cc2)c2ccccc2OC)cc1` (configuration not stated) gave TRPC6 activator inactive, TRPC4 PAM inactive, TRPC6 inhibitor inactive, TRPC4 inh inactive, Kir21 block -3.35 and TRPC4 agonist 63*.
`CCN(Cc1ccccc1)C(=O)CCc1nc(-c2ccc(C)cc2)no1` gave TRPC6 activator inactive, TRPC4 PAM inactive, TRPC6 inhibitor inactive, TRPC4 inh inactive, Kir21 block -6.69* and TRPC4 agonist inactive.
For N#CC1=C(SCc2ccccc2)NC(=O)CC1c1ccco1 (configuration not stated) the results were TRPC6 activator inactive, TRPC4 PAM inactive, TRPC6 inhibitor inactive, TRPC4 inh inactive, Kir21 block -9.08* and TRPC4 agonist inactive.
Screening Cc1cccc(/C=N/NC(=O)Cn2nnnc2N)n1 returned TRPC6 activator inactive, TRPC4 PAM inactive, TRPC6 inhibitor inactive, TRPC4 inh inactive, Kir21 block -0.31 and TRPC4 agonist inactive.

From PubChem
